Assay results published in publication PMC3793015 (Journal of agricultural and food chemistry, 2013).

Assays:
HepG2 cells = assay: Cellular uptake and metabolism of α-MG; format: in vitro ADME, human
Procedure, shortened: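 HepG2 monolayers, 2 days post-confluence, received 9.0 μM compound as a DMSO stock added to 10% FBS medium for 24 h. Activated cultures had 10 ng/mL TNF-α for 4 h and a PBS wash first. Medium and cells were collected separately, extracted and analysed by RP-HPLC for free and glucuronidated/sulfated xanthones. Quantification used retention time, UV spectrum and five-point standard curves, as % of initial amount; mean ± SD, n ≥ 5.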

HT-29 = assay: Cytotoxicity of α-MG; format: cell-based, human; conditions: read-out: IC50 (cytotoxicity); HT-29, 24 h, Tween 40 delivery
Procedure, shortened: (§1)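 Cytotoxicity was judged by phase-contrast morphology and MTT reduction to formazan after exposure to increasing compound concentrations. Exposure was 24 h for RAW 264.7, MDM, HepG2 and HT-29, 8 h for PMA-differentiated THP-1, and 4 h for differentiated Caco-2. Delivery was DMSO into 10% FBS medium for RAW 264.7, THP-1 and HepG2; FBS-complexed compound at 10% FBS in RPMI 1640 for MDM; Tween 40 micelles for Caco-2 and HT-29.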

HT-29 cells = assay: Cellular uptake and metabolism of α-MG; format: in vitro ADME, human
Procedure, shortened: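 HT-29 monolayers, 2 days post-confluence, given 8.5 μM compound in Tween 40 micelles in medium for 24 h. Activated cultures had 800 ng/mL LPS for 4 h, then a PBS wash, before compound. Spent medium and cells were collected separately, extracted and analysed by RP-HPLC, including glucuronide/sulfate conjugates. Xanthones were identified by retention time and UV spectrum and quantified against five-point mangostin standard curves. Results are given as % of initial compound; mean ± SD, n ≥ 5.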

[1] = system: IL-8 secretion by enterocyte-like Caco-2 cells; assay: IL-8 secretion into basolateral medium; format: cell-based, human
Procedure, shortened: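 Caco-2 monolayers were differentiated 21–25 days post-confluence on Transwell inserts. Compound in Tween 40 micelles went into the apical compartment, and IL-1β was added basolaterally. IL-8 in basolateral medium was measured by ELISA, with and without IL-1β.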

[2] = system: TNF-α secretion by HepG2 cells; assay: TNF-α secretion; format: cell-based, human
Procedure, shortened: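 HepG2 monolayers, 2 days post-confluence, were pretreated with compound (DMSO stock into 10% FBS medium) and then stimulated with phorbol 12-myristate 13-acetate. Secreted TNF-α was quantified by ELISA in activated and nonactivated cultures.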

[3] = system: TNF-α secretion by MDM cells; assay: TNF-α secretion; format: cell-based, human
Procedure, shortened: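 Primary macrophages came from buffy-coat monocytes (Ficoll, clumping), differentiated 6 days with 50 ng/mL M-CSF (97% pure by CD14/CD11b). Compound was delivered in FBS at 10% FBS in RPMI 1640. Cells were then stimulated with E. coli O111:B4 LPS or left unstimulated. Secreted TNF-α was quantified by ELISA.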

[4] = system: LPS-induced production of NO in RAW 264.7 cells; assay: LPS-induced production of NO; format: cell-based, murine; conditions: RAW 264.7, data not shown
Procedure, shortened: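 RAW 264.7 cells, 2 days post-confluence, were pretreated 2 h with compound (DMSO stock into 10% FBS medium). They were then stimulated 16 h with 5 ng/mL E. coli O111:B4 LPS. NO production was estimated as medium nitrite by the Griess reaction.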

MDM = assay: Cytotoxicity of α-MG; format: cell-based, human; conditions: read-out: IC50 (cytotoxicity), 24 h, 10% FBS delivery
Procedure, shortened: as §1

MDM cells = assay: Cellular uptake and metabolism of α-MG; format: in vitro ADME, human; conditions: 24 h
Procedure, shortened: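 Monocytes came from buffy-coat mononuclear cells, isolated on Ficoll and by clumping, then differentiated 6 days with 50 ng/mL M-CSF (97% CD14/CD11b-positive). Compound (3.3 μM) was delivered in 100% FBS, diluted to 10% FBS in RPMI 1640, for 24 h. Activated cultures first had 100 ng/mL LPS for 4 h, then a PBS wash. Medium and cells were analysed separately by RP-HPLC, including conjugates; mean ± SD, n ≥ 5.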

RAW 264.7 = assay: Cytotoxicity of α-MG; format: cell-based, murine; conditions: read-out: IC50 (cytotoxicity); RAW 264.7, 24 h, 10% FBS delivery
Procedure, shortened: as §1

RAW 264.7 cells = assay: Cellular uptake and metabolism of α-MG; format: in vitro ADME, murine
Procedure, shortened: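 RAW 264.7 cells, 2 days post-confluence, received 7.7 μM compound (DMSO stock into 10% FBS medium) for 24 h. LPS-activated cultures had 5 ng/mL LPS for 4 h, then a PBS wash, before compound. Cells and medium were collected together because some cells were nonadherent. Samples were extracted and analysed by RP-HPLC for free and glucuronidated/sulfated xanthones, as % of initial concentration.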

[5] = system: IL-8 secretion by macrophage-like THP-1 cells; assay: IL-8 secretion; format: cell-based, human
Procedure, shortened: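 THP-1 cells, differentiated with 100 nM PMA for 48 h, were pretreated with compound added as a DMSO stock to 10% FBS medium, then stimulated with E. coli O111:B4 LPS. Supernatant IL-8 was measured by ELISA in LPS-treated and unstimulated cultures.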

[6] = 24 h after addition of α-MG, control cultures, nd: not detected
[7] = RAW 264.7, combined medium and cells, 7.7 μM, 24 h

COc1c(O)cc2oc3cc(O)c(CC=C(C)C)c(O)c3c(=O)c2c1CC=C(C)C [α-MG, α-mangostin]
xanthone in media, HepG2 (HepG2 cells; 0 h, amount of α-MG at start): 17834 ± 115 pmol/dish | intracellular profile table, α-MG at 0 h, HepG2 (HepG2 cells; 0 h, control cultures): 17834 ± 115 pmol/dish | intracellular xanthone, HepG2 (HepG2 cells; [6]): 9344 ± 298 pmol/dish | intracellular ratio of free to conjugated xanthones, activated vs control (HepG2 cells; HepG2, 10 ng/mL TNF-α 4 h before α-MG, 24 h, p < 0.05): increased | free xanthones in spent medium, of initial α-MG (HepG2 cells; HepG2, 9.0 μM, 24 h, control): 36 ± 2% | free α-MG in cells, of total (HepG2 cells; HepG2, 9.0 μM, 24 h, control): 27 ± 3% | glucuronidated/sulfated conjugates of α-MG in cells, of total (HepG2 cells; HepG2, 9.0 μM, 24 h, control): 29 ± 3% | recovery of α-MG equivalents added (HepG2 cells; HepG2, 24 h): 91 ± 4% | IC50 (HT-29): 180 µM | xanthone in media, HT-29 (HT-29 cells; 0 h, amount of α-MG at start): 16517 ± 373 | intracellular profile table, α-MG at 0 h, HT-29 (HT-29 cells; 0 h, control cultures): 16517 ± 373 | intracellular xanthone, HT-29 (HT-29 cells; [6]): 807 ± 178 | ratio of free to conjugated xanthones in medium, activated vs control (HT-29 cells; HT-29, 800 ng/mL LPS 4 h before α-MG, 24 h, p < 0.05): increased | free xanthones in medium, of initial α-MG (HT-29 cells; HT-29, 8.5 μM, 24 h, control): 7 ± 2% | nonconjugated xanthones in cells (HT-29 cells; HT-29, 8.5 μM, 24 h, control): only traces | phase II conjugates in cells, of α-MG added (HT-29 cells; HT-29, 8.5 μM, 24 h, control): 5 ± 1% | phase II conjugates in medium, of α-MG added (HT-29 cells; HT-29, 8.5 μM, 24 h, control): 42 ± 3% | recovery of α-MG (HT-29 cells; HT-29, 24 h incubation): 54 ± 4% | inhibition of IL-8 chemokine secretion ([1]; activated Caco-2, 15 μM pretreatment 4 h, IL-1β 5 ng/mL 16 h): 30–40% | effect on secretion of IL-8 ([1]; nonactivated Caco-2 cultures): not altered | attenuation of TNF-α secretion ([2]; PMA-activated HepG2, 7 μM pretreatment 16 h, PMA 50 ng/mL 4 h): 22% | effect on secretion of TNF-α ([2]; nonactivated HepG2 cultures): not altered | TNF-α secretion in absence vs presence of α-MG ([3]; 0.7 μM, LPS-treated MDM, p > 0.05, data not shown): similar | effect on TNF-α secretion ([3]; 0.7 μM, nonactivated MDM, p < 0.05, data not shown): increased | increase of LPS-stimulated secretion of TNF-α ([3]; MDM, 4.5 μM pretreatment 4 h, LPS 100 ng/mL 10 h): more than 50% | effect on basal secretion of TNF-α ([3]; nonactivated MDM cultures): more than doubled | inhibition of LPS-induced production of NO ([4]; 1 μM): 50% | inhibition of LPS-induced production of NO ([4]; 3 μM): 61% | inhibition of LPS-induced production of NO ([4]; 10 μM): 78% | IC50 (MDM): > 12 µM | free xanthones in spent medium, of initial α-MG (MDM cells; 3.3 μM, control): 57 ± 4% | free α-MG in cells, of total (MDM cells; 3.3 μM, control): 22 ± 5% | glucuronidated/sulfated conjugates of α-MG in cells, of total (MDM cells; 3.3 μM, control): 20 ± 10% | recovery of α-MG equivalents added (MDM cells): 99 ± 12% | IC50 (RAW 264.7): 23 µM | recovery of α-MG (RAW 264.7 cells; RAW 264.7, 24 h incubation): 80 ± 6% | ratio of free to conjugated xanthones, activated vs control (RAW 264.7 cells; RAW 264.7, LPS treatment, data not shown): increased | free α-MG, of initial concentration (RAW 264.7 cells; [7]): 18 ± 3% | glucuronidated/sulfated conjugates, of initial concentration (RAW 264.7 cells; [7]): 61 ± 6% | inhibition of IL-8 chemokine secretion ([5]; activated THP-1, 10 μM pretreatment 4 h, LPS 0.1 ng/mL 4 h): 30–40% | effect on secretion of IL-8 ([5]; nonactivated THP-1 cultures): not altered
